According to ChEMBL document CHEMBL3232834, “Synthesis of novel building blocks of benzosuberone bearing coumarin moieties and their evaluation as potential anticancer agents” (Eur J Med Chem, 2014):

How the values were obtained:
HEK293 = experiment: In vitro cytotoxicity against HEK293 cells assessed as growth inhibition by MTT assay; format: cell-based; conditions: Homo sapiens
How it was run: (§1)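 Human tumour lines A549 (alveolar adenocarcinoma), HeLa (cervical), MDA-MB-231 and MCF7 (breast adenocarcinoma), plus normal embryonic kidney HEK293, all ATCC-sourced, grown in 96-well plates. Growth inhibition read as cell-mediated reduction of tetrazolium salt (MTT) to formazan, with doxorubicin as standard. IC50 (µM) calculated from absorbance dose-response curves.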

HeLa = experiment: In vitro cytotoxicity against human HeLa cells assessed as growth inhibition by MTT assay; format: functional, cell-based; how it was run: as §1
A549 = experiment: In vitro cytotoxicity against human A549 cells assessed as growth inhibition by MTT assay; format: functional, cell-based; how it was run: as §1
MDA-MB-231 = experiment: In vitro cytotoxicity against human MDA-MB-231 cells assessed as growth inhibition by MTT assay; format: functional, cell-based; how it was run: as §1
MCF7 = experiment: In vitro cytotoxicity against human MCF7 cells assessed as growth inhibition by MTT assay; format: functional, cell-based; how it was run: as §1

Structure (SMILES) | IC50 (HEK293) [µM] | IC50 (HeLa) [µM] | IC50 (A549) [µM] | IC50 (MDA-MB-231) [µM] | IC50 (MCF7) [µM]
COc1cccc2c1C(=O)c1c(O)c3c(c(O)c1C2=O)C[C@@](O)(C(=O)CO)C[C@@H]3O[C@H]1C[C@H](N)[C@H](O)[C@H](C)O1 [DOXORUBICIN] | > 200 | – | – | – | –
Cc1cc2c(cc1C)-c1c(c(=O)oc3ccc(Cl)cc13)CCC2 | > 200 | 12.7 | 10.8 | 13.3 | 15.8
COc1cc2c(cc1OC)-c1c(c(=O)oc3ccccc13)CCC2 | > 200 | 6.72 | > 200 | 4.87 | > 200
O=c1oc2ccccc2c2c1CCCc1ccccc1-2 | > 200 | 14.1 | 3.35 | 16.8 | 9.63
